RAD52 anneal inh: RAD52 DNA annealing inhibitors, primary screen, biochemical, FRET, single point, set 2; DNA repair protein RAD52 homolog (Homo sapiens), P43351; recombinant RAD52 DNA annealing, FRET fluorescence; inhibition, % at 18.7 µM; actives 0.46% (n = 360,000);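 active = every replicate showing at least 50% inhibition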
MLL AF4-AF9 inh: inhibitors of AF4 peptide binding to AF9, primary screen, biochemical, AlphaScreen, biotin-AF4 peptide, FLAG-AF9, single point | AID 651704, 2012 | Protein AF-9 (Homo sapiens), P42568 | inhibition, % at 10 µM | actives 0.47% (n = 350,000);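 active = every replicate reaching a set inhibition limit, whatever the replicate mean, cut at about 25% in these data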
ERAP1 HTS inh: human ERAP1 aminopeptidase inhibitors, primary screen, biochemical, single point, plate reader. Endoplasmic reticulum aminopeptidase 1 (Homo sapiens), Q9NZ08. recombinant ERAP1, Leu-AMC fluorescence, 60 min. inhibition, % at 10.7 µM. actives 0.15% (n = 340,000);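 active = mean replicate inhibition of at least 30%, or all replicates individually reaching that 30% level; inactive = mean below 30% and not every replicate reaching it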
Target sequence (Q9NZ08 whole entry, looked up): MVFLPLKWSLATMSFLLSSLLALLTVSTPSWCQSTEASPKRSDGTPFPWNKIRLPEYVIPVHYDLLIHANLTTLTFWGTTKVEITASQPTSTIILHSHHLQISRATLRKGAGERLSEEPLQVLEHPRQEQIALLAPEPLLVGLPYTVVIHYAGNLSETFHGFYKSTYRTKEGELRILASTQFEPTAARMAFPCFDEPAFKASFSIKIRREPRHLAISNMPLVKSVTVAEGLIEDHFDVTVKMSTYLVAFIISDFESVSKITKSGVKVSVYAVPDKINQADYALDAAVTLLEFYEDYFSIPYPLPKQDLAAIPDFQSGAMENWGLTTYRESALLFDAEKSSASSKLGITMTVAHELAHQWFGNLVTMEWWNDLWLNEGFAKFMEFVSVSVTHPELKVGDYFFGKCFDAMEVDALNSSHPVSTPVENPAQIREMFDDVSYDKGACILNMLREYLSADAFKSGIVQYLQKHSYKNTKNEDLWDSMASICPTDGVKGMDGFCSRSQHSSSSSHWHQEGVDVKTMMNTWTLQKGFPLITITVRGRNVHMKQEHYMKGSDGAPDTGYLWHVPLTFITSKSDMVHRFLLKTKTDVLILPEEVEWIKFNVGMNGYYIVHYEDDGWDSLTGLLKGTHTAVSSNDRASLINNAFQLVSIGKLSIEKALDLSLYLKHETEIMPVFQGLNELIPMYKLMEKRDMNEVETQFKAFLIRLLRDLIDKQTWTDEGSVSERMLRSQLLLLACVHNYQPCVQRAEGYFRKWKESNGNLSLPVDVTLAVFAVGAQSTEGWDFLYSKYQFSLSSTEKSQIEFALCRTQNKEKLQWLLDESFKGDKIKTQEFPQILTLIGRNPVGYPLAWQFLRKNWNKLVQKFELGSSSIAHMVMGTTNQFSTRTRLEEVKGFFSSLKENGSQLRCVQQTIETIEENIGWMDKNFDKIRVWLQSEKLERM
S100A4 MyoIIA: inhibitors of S100A4-myosin IIA peptide binding, primary screen, biochemical, fluorescence polarization, TAMRA-MyoIIA peptide; Protein S100-A4 (Homo sapiens), P26447; inhibition, % at 10.7 µM; actives 0.14% (n = 360,000); AID 652163, 2013;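 active = mean inhibition of at least 70% across replicates, with every replicate also reaching that level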
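Test system: S100A4 monomer protein. Medium: HEPES buffer with Ca2+, pH 7.2. Reagent: fluorescent myosin IIA peptide, 5 nM. Compound dosing: single-point compound testing. Timing: 5 min between mix addition and reading. Benchmarks: DMSO neutral and TFP positive wells.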
GSIS activator: GLuc luminescence reporter in INS-1E cells, primary screen for activators of glucose-dependent secretion of insulin; activation, % at 16.6 µM; INS-1E GLuc reporter insulin secretion, 2-3 h; actives 0.61% (n = 370,000);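 active = lowest replicate activation of at least 40%, so every replicate reaches that level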
DNA binder FP: DNA-binding compounds via dye displacement, dose response, artefact control for RAD52 inhibitor project, biochemical, fluorescence polarization, cherry-pick; shares compounds with RAD52 anneal inh; Salmon sperm DNA/acridine orange FP displacement; AC50, µM; actives 8% (n = 1,000); AID 652128, 2013;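 active = fitted half-maximal concentration for signal loss at or below twice the highest dose tested, in every separate run, actives reach about 64 µM in these data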
A number is an active result. Compounds with a hit are over-represented: about 1.5% of the library has one in this group of screens.

For CC(=O)N(C)C[C@H]1Oc2cc(/C=C/c3ccccc3)ccc2S(=O)(=O)N([C@@H](C)CO)C[C@@H]1C the results were RAD52 anneal inh inactive, MLL AF4-AF9 inh inactive, ERAP1 HTS inh inactive, S100A4 MyoIIA inactive and GSIS activator inactive.
Screening CC(C)NC(=O)N(C)C[C@H]1Oc2c(cccc2[N+](=O)[O-])C(=O)N(C)C[C@@H]1C returned GSIS activator inactive.
`Cc1noc(C)c1NC(=O)Nc1ccc2c(c1)C(=O)N([C@H](C)CO)C[C@H](C)[C@H](CN(C)CC1CCCCC1)OCCCC[C@H](C)O2` gave RAD52 anneal inh inactive, MLL AF4-AF9 inh inactive, ERAP1 HTS inh inactive, S100A4 MyoIIA inactive and GSIS activator inactive.
Screening COC(=O)C[C@@H]1CC[C@@H]2[C@@H](COc3ccc(NS(=O)(=O)c4ccc(C)cc4)cc3C(=O)N2C)O1 returned RAD52 anneal inh inactive, MLL AF4-AF9 inh inactive, ERAP1 HTS inh inactive, S100A4 MyoIIA inactive and GSIS activator inactive.
For NCCNCCNCCN the results were RAD52 anneal inh 94.3, MLL AF4-AF9 inh inactive, ERAP1 HTS inh inactive, S100A4 MyoIIA inactive, GSIS activator inactive and DNA binder FP inactive.
For Cc1ccc2nc(Cl)c3cc(C(=O)NCCCN4CCCC4)sc3c2c1 the results were RAD52 anneal inh 79.1, MLL AF4-AF9 inh inactive, ERAP1 HTS inh inactive, S100A4 MyoIIA inactive, GSIS activator inactive and DNA binder FP 48.5µM.
Screening CN1/C(=C/C=C/c2n(C)c3cc([N+](=O)[O-])c([N+](=O)[O-])cc3[n+]2C)C(C)(C)c2ccccc21 returned RAD52 anneal inh 61.4, MLL AF4-AF9 inh 55.5, ERAP1 HTS inh inactive, S100A4 MyoIIA inactive, GSIS activator inactive and DNA binder FP 38.3µM.
CCN(CC)CCNc1ncnc2c1sc1nc(N3CCCC3)c3c(c12)CC(C)(C)OC3 was read as RAD52 anneal inh 78.8, MLL AF4-AF9 inh inactive, ERAP1 HTS inh inactive, S100A4 MyoIIA inactive, GSIS activator inactive and DNA binder FP inactive.
`CCCC(=O)Nc1ccc2c(c1)OC[C@H](C)N(C(=O)C1CCCC1)C[C@H](C)[C@@H](OC)CN(C)C2=O` gave RAD52 anneal inh inactive, MLL AF4-AF9 inh inactive, ERAP1 HTS inh inactive, S100A4 MyoIIA inactive and GSIS activator inactive.
CCCCCc1cc(=O)oc2c(C(CCN3CCCC3)c3cc(OC)c(OC)c(OC)c3)c(OC)cc(OC)c12 (stereo not given) was read as RAD52 anneal inh 59.3, MLL AF4-AF9 inh inactive, ERAP1 HTS inh inactive, S100A4 MyoIIA inactive and DNA binder FP inactive.
O=C(Cc1ccc2c(c1)OCCO2)N1CCN(S(=O)(=O)c2ccccc2C(F)(F)F)CC1 was read as RAD52 anneal inh inactive, MLL AF4-AF9 inh inactive, ERAP1 HTS inh inactive, S100A4 MyoIIA inactive and GSIS activator inactive.
`C[C@@H]1CN([C@@H](C)CO)S(=O)(=O)c2ccc(C#CC3CC3)cc2O[C@@H]1CN(C)Cc1ccncc1` gave RAD52 anneal inh inactive, MLL AF4-AF9 inh inactive, ERAP1 HTS inh inactive, S100A4 MyoIIA inactive and GSIS activator inactive.
COc1ccccc1C1c2ccc3ccccc3c2Oc2ncn(CCN(C)C)c(=N)c21 (stereo not given) was read as RAD52 anneal inh 60.1, MLL AF4-AF9 inh inactive, ERAP1 HTS inh inactive, S100A4 MyoIIA inactive, GSIS activator inactive and DNA binder FP inactive.
For COc1ccc(OC)c2sc(N(CCN(C)C)C(=O)/C=C/c3cccs3)nc12 the results were RAD52 anneal inh 101.1, MLL AF4-AF9 inh inactive, ERAP1 HTS inh inactive, S100A4 MyoIIA inactive, GSIS activator inactive and DNA binder FP inactive.
`O=C(Cc1ccccc1)N1CC2(C1)[C@H](c1ccccc1)[C@H](CO)N2C(=O)c1cccnc1` gave RAD52 anneal inh inactive, MLL AF4-AF9 inh inactive, S100A4 MyoIIA inactive and GSIS activator inactive.
c1ccc2c(c1)C1=NCCN1c1ccccc1-2 was read as RAD52 anneal inh 81.7, MLL AF4-AF9 inh inactive, ERAP1 HTS inh inactive, S100A4 MyoIIA inactive, GSIS activator inactive and DNA binder FP inconclusive.
Screening COCCNc1nc(Oc2cccc(F)c2)c2sccc2n1 returned RAD52 anneal inh inactive, MLL AF4-AF9 inh inactive, ERAP1 HTS inh inactive, S100A4 MyoIIA inactive and GSIS activator inactive.
